Assays:
[1] = test system: Mycobacterium tuberculosis; experiment: Antimycobacterial activity against Mycobacterium bovis BCG assessed as inhibition of microbial growth at 50 ug/ml incubated for 6 days by MABA method; type: functional; conditions: variant bovis BCG, 144 h, read-out: GI
Method in brief: (§1)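 Microplate alamar blue assay in 7H9GC medium. Compounds dissolved in DMSO at 10 mg/mL (stock), diluted to 100, 50, 25, 10, 5, 1 and 0.5 ug/mL, each in triplicate. Frozen inoculum added at final 2.5 x 10^5 CFU/mL. Bacteria-alone and medium-alone control wells. Read by colour change and fluorescence. % inhibition = (test − M bkg)/(B − M bkg) x 100, mean of two experiments. MIC50 = lowest concentration giving ≥50% inhibition.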

[2] = test system: Mycobacterium tuberculosis; experiment: Antimycobacterial activity against Mycobacterium bovis BCG assessed as inhibition of microbial growth at 100 ug/ml incubated for 6 days by MABA method; type: functional; conditions: variant bovis BCG, 144 h, read-out: GI; method in brief: as §1
[3] = test system: Mycobacterium tuberculosis; experiment: Antimycobacterial activity against Mycobacterium bovis BCG assessed as inhibition of microbial growth at 0.5 to 100 ug/ml incubated for 6 days by MABA method; type: functional, variant bovis BCG; method in brief: as §1
[4] = test system: Mycobacterium tuberculosis; experiment: Antimycobacterial activity against Mycobacterium bovis BCG assessed as inhibition of microbial growth at 10 ug/ml incubated for 6 days by MABA method; type: functional; conditions: variant bovis BCG, 144 h, read-out: GI; method in brief: as §1
[5] = test system: Mycobacterium tuberculosis; experiment: Antimycobacterial activity against Mycobacterium bovis BCG assessed as inhibition of microbial growth at 5 ug/ml incubated for 6 days by MABA method; type: functional; conditions: variant bovis BCG, 144 h, read-out: GI; method in brief: as §1
[6] = test system: Mycobacterium tuberculosis; experiment: Antimycobacterial activity against Mycobacterium bovis BCG assessed as inhibition of microbial growth incubated for 6 days by MABA method; type: functional; conditions: variant bovis BCG, 144 h; method in brief: as §1
[7] = test system: Mycobacterium tuberculosis; experiment: Antimycobacterial activity against Mycobacterium bovis BCG assessed as inhibition of microbial growth at 1 ug/ml incubated for 6 days by MABA method; type: functional; conditions: variant bovis BCG, 144 h, read-out: GI; method in brief: as §1
[8] = test system: Mycobacterium tuberculosis; experiment: Antimycobacterial activity against Mycobacterium bovis BCG assessed as inhibition of microbial growth at 0.5 ug/ml incubated for 6 days by MABA method; type: functional; conditions: variant bovis BCG, 144 h, read-out: GI; method in brief: as §1

Row | SMILES | inhibition of growth at 50 µg/mL [1] | inhibition of growth at 100 µg/mL [2] | further results
1 | CCc1cn([C@@H]2O[C@H](COC(C)=O)[C@@H](OC(C)=O)[C@@H]2F)c(=O)[nH]c1=O | 55% | 75% | 
2 | CCc1cn([C@@H]2O[C@H](CO)[C@@H](N=[N+]=[N-])[C@@H]2F)c(=O)[nH]c1=O |  |  | growth inhibition (GI) [3]: 0%
3 | COCc1cn([C@@H]2O[C@H](CO)[C@@H](O)[C@@H]2O)c(=O)nc1N | 60% | 80% | inhibition of growth at 10 µg/mL [4]: 50%
4 | CCc1cn([C@@H]2O[C@H](CO)[C@@H](Br)[C@@H]2F)c(=O)[nH]c1=O | 70% | 80% | inhibition of growth at 5 µg/mL [5]: 50%; MIC50 [6]: 5 µg/mL; inhibition of growth at 10 µg/mL [4]: 60%
5 | CCc1cn([C@H]2O[C@@H](CO)[C@H](O)[C@H]2F)c(=O)[nH]c1=O (single isomer, unassigned) |  |  | growth inhibition (GI) [3]: 0%
6 | CCc1cn([C@@H]2O[C@H](CO)C[C@@H]2F)c(=O)[nH]c1=O |  | 25% | 
7 | Cc1cn([C@@H]2O[C@H](CO)[C@@H](Br)[C@@H]2O)c(=O)[nH]c1=O |  |  | inhibition of growth at 1 µg/mL [7]: 40%
8 | O=c1[nH]c(=S)c(CO)cn1[C@@H]1O[C@H](CO)[C@@H](O)[C@@H]1O | 100% | 100% | inhibition of growth at 5 µg/mL [5]: 75%; MIC50 [6]: 0.5 µg/mL; inhibition of growth at 0.5 µg/mL [8]: 50%; inhibition of growth at 10 µg/mL [4]: 90%
9 | CO[C@H]1/C=C/O[C@@]2(C)Oc3c(C)c(O)c4c(O)c(c(/C=N/N5CCN(C)CC5)c(O)c4c3C2=O)NC(=O)/C(C)=C\C=C\[C@H](C)[C@H](O)[C@@H](C)[C@@H](O)[C@@H](C)[C@H](OC(C)=O)[C@@H]1C [RIFAMPIN] |  |  | inhibition of growth at 0.5 µg/mL [8]: 100%
10 | O=c1[nH]c(=O)n([C@@H]2O[C@H](CO)[C@@H](O)[C@@H]2O)cc1CO |  |  | growth inhibition (GI) [3]: 0%
11 | CCc1cn([C@@H]2O[C@H](CO)[C@@H](O)[C@@H]2F)c(=O)nc1N |  | 50% | 
12 | CCc1cn([C@@H]2O[C@H](CO)[C@@H](O)[C@@H]2F)c(=O)[nH]c1=S | 55% | 65% | 
13 | CCc1cn2c(nc1=O)O[C@@H]1[C@H](F)[C@H]2O[C@@H]1CO | 25% | 25% | 

— ChEMBL document CHEMBL2046352, “Discovery of novel 5-(ethyl or hydroxymethyl) analogs of 2'-'up' fluoro (or hydroxyl) pyrimidine nucleosides as a new class of Mycobacterium tuberculosis, Mycobacterium bovis and Mycobacterium avium inhibitors” (Bioorg Med Chem, 2012)
